Experimental findings from ChEMBL document CHEMBL5653622 (Oncotarget, 2016) are described below.

For one data set, the system named is HT-29. In words: Induction of cell cycle arrest in etoposide induced human HT-29 cells assessed as increase in accumulation of cells at S phase at 1 to 5 uM incubated for 24 hrs by BrdU and PI staining based flow cytometry analysis. Format: functional. As to conditions: dose 1-5 µM. In short, it runs like this: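 HT29 cells exposed for 24h, stained with bromodeoxyuridine and propidium iodide, and cell-cycle distribution measured by flow cytometry.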

Data set [1] concerns the target Mitogen-activated protein kinase kinase kinase 1 (Homo sapiens) (UniProt Q13233). In words: Inhibition of human MEKK1 assessed as remaining activity at 10 uM in presence of ATP by radiometric kinase assay relative to control.
For data set [2], the target named is Homeodomain-interacting protein kinase 1 (Homo sapiens) (UniProt Q86Z02). In words: Inhibition of human HIPK1 assessed as remaining activity at 10 uM in presence of ATP by radiometric kinase assay relative to control.
The target in data set [3] is T1, Dual specificity protein kinase CLK2 (Homo sapiens, UniProt P49760). Put plainly: Inhibition of human CLK2 assessed as remaining activity at 10 uM in presence of ATP by radiometric kinase assay relative to control.
T1 sequence (P49760 whole entry, looked up): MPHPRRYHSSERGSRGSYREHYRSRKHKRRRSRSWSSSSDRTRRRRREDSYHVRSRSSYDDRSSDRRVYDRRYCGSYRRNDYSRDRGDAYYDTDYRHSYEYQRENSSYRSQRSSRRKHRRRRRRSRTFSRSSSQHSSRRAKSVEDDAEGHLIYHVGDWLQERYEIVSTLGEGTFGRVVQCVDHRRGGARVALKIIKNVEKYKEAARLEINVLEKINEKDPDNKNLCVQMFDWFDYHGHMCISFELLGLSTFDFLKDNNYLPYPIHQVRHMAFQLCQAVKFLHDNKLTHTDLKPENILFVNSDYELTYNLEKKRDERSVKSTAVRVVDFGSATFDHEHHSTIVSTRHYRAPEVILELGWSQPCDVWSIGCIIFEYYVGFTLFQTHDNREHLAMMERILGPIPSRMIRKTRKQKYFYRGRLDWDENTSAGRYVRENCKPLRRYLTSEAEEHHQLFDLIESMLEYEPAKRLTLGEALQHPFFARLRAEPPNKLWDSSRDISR
For data set [4], the target named is High affinity nerve growth factor receptor (Homo sapiens) (UniProt P04629). In words: Inhibition of human TrkA assessed as remaining activity at 10 uM in presence of ATP by radiometric kinase assay relative to control.
Data set [5] concerns the target Protein kinase C alpha type (Homo sapiens) (UniProt P17252). In words: Inhibition of human PKCa assessed as remaining activity at 10 uM in presence of ATP by radiometric kinase assay relative to control.
For data set [6], the target named is Vascular endothelial growth factor receptor 2 (Homo sapiens, UniProt P35968). In words: Inhibition of VEGFR2 (unknown origin) by FRET based Z-LYTE kinase assay.
Vascular endothelial growth factor receptor 2, sequence (P35968 whole entry): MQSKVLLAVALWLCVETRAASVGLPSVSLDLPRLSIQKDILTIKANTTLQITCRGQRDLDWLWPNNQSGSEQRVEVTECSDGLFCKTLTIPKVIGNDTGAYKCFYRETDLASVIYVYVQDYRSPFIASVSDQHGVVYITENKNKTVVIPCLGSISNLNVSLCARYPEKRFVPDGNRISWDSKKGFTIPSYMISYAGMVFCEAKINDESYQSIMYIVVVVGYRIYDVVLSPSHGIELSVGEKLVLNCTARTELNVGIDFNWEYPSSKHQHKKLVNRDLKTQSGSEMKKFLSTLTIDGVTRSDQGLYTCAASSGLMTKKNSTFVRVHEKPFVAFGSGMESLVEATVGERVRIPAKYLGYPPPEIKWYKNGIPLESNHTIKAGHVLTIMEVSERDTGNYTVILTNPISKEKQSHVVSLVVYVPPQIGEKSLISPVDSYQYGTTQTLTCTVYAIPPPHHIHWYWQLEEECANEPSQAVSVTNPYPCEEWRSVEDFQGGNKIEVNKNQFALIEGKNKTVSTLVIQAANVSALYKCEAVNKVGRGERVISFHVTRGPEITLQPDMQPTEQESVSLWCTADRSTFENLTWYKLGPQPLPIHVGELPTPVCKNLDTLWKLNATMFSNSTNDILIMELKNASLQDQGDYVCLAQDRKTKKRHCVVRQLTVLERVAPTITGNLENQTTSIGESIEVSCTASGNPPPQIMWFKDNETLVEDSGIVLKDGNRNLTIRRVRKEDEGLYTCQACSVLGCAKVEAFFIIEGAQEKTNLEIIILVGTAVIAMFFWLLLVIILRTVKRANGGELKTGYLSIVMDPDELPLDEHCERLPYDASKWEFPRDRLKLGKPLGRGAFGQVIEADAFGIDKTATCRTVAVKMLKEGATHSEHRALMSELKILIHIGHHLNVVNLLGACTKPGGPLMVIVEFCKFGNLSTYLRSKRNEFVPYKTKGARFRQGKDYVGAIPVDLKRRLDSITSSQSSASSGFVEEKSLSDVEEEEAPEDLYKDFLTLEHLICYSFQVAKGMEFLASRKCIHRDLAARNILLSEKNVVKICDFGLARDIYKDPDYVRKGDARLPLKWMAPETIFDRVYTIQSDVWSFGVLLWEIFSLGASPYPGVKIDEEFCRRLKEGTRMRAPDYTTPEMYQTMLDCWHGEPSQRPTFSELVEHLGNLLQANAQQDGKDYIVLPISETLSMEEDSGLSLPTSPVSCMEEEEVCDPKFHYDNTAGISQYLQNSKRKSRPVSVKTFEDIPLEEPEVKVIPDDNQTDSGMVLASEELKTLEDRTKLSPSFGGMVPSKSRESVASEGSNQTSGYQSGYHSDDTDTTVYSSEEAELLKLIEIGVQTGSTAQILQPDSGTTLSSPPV
Data set [7] has as its target RAC-beta serine/threonine-protein kinase (Homo sapiens) (UniProt P31751). In words: Inhibition of human PKBb assessed as remaining activity at 10 uM in presence of ATP by radiometric kinase assay relative to control.
The target of data set [8] is T1, Dual specificity protein kinase CLK2. Put plainly: Inhibition of human CLK2 at 10 uM in presence of ATP by radiometric kinase assay relative to control.
The nature of data set [9]: Toxicity in Emu-Myc driven transgenic mouse transplant model of B-cell lymphoma assessed as reduction in weight of the inguinal lymph nodes at 150 mg/kg, po administered for 9 days. Format: organism-based. The note with it: in vivo, 216 h, time 9 day.
Data set [10] addresses Receptor-interacting serine/threonine-protein kinase 2 (Homo sapiens) (UniProt O43353). Put plainly: Inhibition of human RIPK2 assessed as remaining activity at 10 uM in presence of ATP by radiometric kinase assay relative to control.
The subject of data set [11] is Mus musculus. Put plainly: In vivo inhibition of total CHK1 in CRTac:Ncr-Fox1 athymic mouse xenografted with human Calu-6 cells at 150 mg/kg, po in presence of gemcitabine and carboplatin by ELISA analysis. In kind it is functional, organism-based.
Data set [12] can be described thus: Inhibition of human CDK2/Cyclin A by FRET based Z-LYTE kinase assay.
The subject of data set [13] is Mus musculus. In words: In vivo inhibition of CHK1 in CRTac:Ncr-Fox1 mouse xenografted with human HT-29 cells assessed as reduction of phosphorylation of CHK1 on S317 at 50 to 100 mg/kg, po administered for 24 hrs by Western blotting analysis. The note with it: dose 50-100 mg/kg. Format: functional, organism-based. In a few lines: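 HT29 s.c. xenografts in female athymic nude mice. Single gemcitabine dose 100mg/kg i.v. on day 0, then one inhibitor dose 50 or 100mg/kg p.o. (DPTW vehicle) 24h later. Tumors taken 24h after the last dose, western blotted, and signals quantified by normalizing to GAPDH.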

Data set [14] addresses MAP kinase-activated protein kinase 5 (Homo sapiens) (UniProt Q8IW41). In words: Inhibition of human PRAK assessed as remaining activity at 10 uM in presence of ATP by radiometric kinase assay relative to control.
Data set [15] addresses Aurora kinase A (Homo sapiens) (UniProt O14965). Put plainly: Inhibition of human AuroraA assessed as remaining activity at 10 uM in presence of ATP by radiometric kinase assay relative to control.
Data set [16] is described as follows: Cmax in BALB/C mouse spleen at 10 mg/kg, po by LC/MS-MS analysis. Format: ADME, organism-based. In short, it runs like this:
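Female BALB/c mice received a single 10mg/kg bolus i.v. or p.o. Plasma (and spleen homogenate) extracted with methanol containing internal standards. Concentrations were measured by LC/MS-MS and PK parameters calculated with modelling software.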

Data set [17] in a line: Toxicity in CRTac:Ncr-Fox1 mouse xenografted with human HT-29 cells assessed as body weight at 12.5 mg/kg, po administered for 16 days in presence of gemcitabine relative to control. Format: organism-based. The note with it: in vivo, 384 h, time 16 day.
For the next data set, the species on record is Homo sapiens. Put plainly: Inhibition of human AMPK at 10 uM in presence of ATP by radiometric kinase assay relative to control.
The target of data set [18] is Ribosomal protein S6 kinase alpha-5 (Homo sapiens) (UniProt O75582). In words: Inhibition of human MSK1 assessed as remaining activity at 10 uM in presence of ATP by radiometric kinase assay relative to control.
Ribosomal protein S6 kinase alpha-5 (Homo sapiens), sequence (O75582 whole entry, looked up): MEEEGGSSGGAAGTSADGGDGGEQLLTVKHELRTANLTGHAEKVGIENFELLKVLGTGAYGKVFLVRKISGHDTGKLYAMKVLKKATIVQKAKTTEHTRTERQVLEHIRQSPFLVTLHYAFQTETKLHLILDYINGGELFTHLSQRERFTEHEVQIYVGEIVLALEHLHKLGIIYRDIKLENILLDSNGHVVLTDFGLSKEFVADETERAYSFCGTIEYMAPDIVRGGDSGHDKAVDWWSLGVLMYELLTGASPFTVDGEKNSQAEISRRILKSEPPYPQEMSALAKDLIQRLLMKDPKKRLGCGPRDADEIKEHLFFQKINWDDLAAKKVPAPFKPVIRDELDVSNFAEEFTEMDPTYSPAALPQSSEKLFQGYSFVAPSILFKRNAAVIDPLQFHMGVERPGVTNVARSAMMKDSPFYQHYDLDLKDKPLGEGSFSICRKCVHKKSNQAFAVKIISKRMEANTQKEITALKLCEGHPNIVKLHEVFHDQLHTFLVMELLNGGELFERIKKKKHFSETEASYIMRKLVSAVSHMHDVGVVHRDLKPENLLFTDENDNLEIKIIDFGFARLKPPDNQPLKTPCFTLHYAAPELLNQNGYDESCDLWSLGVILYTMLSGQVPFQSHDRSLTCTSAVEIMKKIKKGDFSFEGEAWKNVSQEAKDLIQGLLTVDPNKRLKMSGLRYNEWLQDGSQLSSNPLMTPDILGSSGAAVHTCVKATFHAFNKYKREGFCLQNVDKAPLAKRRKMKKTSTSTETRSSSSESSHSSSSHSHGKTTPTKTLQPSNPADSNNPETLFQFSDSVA
Data set [19] addresses Ribosomal protein S6 kinase beta-1 (Homo sapiens) (UniProt P23443). In words: Inhibition of human S6K1 assessed as remaining activity at 10 uM in presence of ATP by radiometric kinase assay relative to control.
In the next data set the test system is SW-620. In words: Induction of apoptosis in human SW620 cells assessed as increased in cleaved PARP in presence of gemcitabine by Western blotting analysis. Format: functional, cell-based.

Active and inactive are the calls of the source. The calls are words filed in the database; no cut-off is given here.

Aurora kinase A (Homo sapiens), sequence (O14965 whole entry): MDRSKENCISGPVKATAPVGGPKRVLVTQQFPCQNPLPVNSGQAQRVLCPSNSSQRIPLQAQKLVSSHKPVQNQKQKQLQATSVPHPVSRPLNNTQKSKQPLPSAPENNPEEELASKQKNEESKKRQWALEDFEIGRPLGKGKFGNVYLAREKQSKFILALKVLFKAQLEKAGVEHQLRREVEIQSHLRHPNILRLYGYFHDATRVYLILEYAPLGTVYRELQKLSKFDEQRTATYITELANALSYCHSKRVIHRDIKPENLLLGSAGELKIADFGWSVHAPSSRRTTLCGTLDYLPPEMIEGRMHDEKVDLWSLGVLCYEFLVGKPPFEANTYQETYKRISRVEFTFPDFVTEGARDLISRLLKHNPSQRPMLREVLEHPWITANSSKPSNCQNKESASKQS
RAC-beta serine/threonine-protein kinase (Homo sapiens), sequence (P31751 whole entry): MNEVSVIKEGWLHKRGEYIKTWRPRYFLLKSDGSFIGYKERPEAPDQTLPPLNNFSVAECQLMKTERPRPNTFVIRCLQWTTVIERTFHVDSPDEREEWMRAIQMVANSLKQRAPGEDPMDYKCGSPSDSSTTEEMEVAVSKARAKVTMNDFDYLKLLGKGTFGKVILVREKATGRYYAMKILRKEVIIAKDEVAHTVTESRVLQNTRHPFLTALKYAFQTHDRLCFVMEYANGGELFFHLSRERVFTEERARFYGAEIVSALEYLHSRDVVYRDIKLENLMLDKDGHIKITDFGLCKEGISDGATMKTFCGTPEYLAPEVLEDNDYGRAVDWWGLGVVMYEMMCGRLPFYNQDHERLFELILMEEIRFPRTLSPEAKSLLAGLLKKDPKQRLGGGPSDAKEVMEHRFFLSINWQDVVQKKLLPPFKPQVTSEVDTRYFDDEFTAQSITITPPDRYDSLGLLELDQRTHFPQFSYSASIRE
Mitogen-activated protein kinase kinase kinase 1 (Homo sapiens), sequence (Q13233 whole entry): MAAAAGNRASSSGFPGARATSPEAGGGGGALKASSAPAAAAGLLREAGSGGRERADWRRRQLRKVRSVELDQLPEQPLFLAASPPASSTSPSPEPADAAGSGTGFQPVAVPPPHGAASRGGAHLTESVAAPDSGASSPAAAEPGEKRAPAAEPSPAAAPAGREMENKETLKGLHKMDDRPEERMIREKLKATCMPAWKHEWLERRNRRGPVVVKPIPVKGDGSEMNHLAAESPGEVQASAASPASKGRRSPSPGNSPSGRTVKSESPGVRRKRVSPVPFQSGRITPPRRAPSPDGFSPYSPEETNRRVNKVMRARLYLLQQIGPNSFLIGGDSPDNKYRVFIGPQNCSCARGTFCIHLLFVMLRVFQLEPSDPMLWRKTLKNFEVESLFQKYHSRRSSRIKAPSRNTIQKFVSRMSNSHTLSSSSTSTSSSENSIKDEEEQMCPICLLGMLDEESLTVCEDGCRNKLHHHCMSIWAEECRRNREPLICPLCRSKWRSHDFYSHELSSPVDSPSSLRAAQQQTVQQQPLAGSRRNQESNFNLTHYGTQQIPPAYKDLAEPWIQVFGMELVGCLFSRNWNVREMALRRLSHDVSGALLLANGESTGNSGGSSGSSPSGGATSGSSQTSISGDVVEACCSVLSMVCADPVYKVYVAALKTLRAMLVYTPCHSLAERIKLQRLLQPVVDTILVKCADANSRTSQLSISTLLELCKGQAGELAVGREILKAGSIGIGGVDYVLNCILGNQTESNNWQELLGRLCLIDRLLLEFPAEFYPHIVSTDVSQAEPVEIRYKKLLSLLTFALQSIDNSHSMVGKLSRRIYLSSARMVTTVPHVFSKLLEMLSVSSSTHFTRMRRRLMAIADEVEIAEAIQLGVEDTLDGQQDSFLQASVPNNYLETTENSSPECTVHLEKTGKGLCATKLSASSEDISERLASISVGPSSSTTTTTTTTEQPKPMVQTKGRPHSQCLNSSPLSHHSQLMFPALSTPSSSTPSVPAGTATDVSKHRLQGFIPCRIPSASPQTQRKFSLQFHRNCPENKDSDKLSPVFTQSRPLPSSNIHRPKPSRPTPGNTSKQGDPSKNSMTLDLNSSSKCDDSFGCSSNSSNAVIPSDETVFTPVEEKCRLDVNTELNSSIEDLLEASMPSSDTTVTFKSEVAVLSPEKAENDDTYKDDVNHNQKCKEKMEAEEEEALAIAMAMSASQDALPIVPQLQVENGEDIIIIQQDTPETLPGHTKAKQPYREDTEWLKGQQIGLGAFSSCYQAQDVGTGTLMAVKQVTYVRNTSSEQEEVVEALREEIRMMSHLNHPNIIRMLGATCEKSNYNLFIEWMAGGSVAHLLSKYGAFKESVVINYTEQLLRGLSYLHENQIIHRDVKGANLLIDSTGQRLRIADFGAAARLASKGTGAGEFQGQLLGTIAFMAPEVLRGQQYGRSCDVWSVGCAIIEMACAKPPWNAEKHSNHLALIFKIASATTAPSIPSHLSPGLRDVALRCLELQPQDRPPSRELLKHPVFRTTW

For `N#Cc1cnc(Nc2cc(NC[C@H]3CNCCO3)c(C(F)(F)F)cn2)cn1` [SRA-737], the outcome with HT-29 and in the data set on SW-620 was Active. Further, the Activity was 77% in data set [1]; 77% in [2]; 6% in data set [3]; 31% in [4]; 82% in [5]; 100% in [7]. In addition, the Activity entry is “Toxic” in data set [9]; 101% in data set [10]; 71% in data set [14]; 75% in [15]; 97.5% in [17]; 30% in data set [18]. Moreover, the Activity in data set [19] amounted to 52%. Further, the values for the IC50 in data set [6] and in [12] were 2100 nM and 3850 nM, respectively. Further, the inhibition in [8] stood at 94%; in the data set filed under Homo sapiens it was 68%. The inhibition entry with Mus musculus [11] is “Active”. Also, the result in the data set with Mus musculus [13] was inactive. In addition, in data set [16], the highest level (Cmax) was 30.1 µM.
